Key:
[1] = system: esterase; assay: Stability of compound assessed as pig liver esterase mediated hydrolysis by measuring half life at 50 uM by HPLC analysis; format: ADME, Sus scrofa
Method in brief: (§1)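 Compounds incubated with pig liver esterase, cell culture medium or MCF-7 cell extracts; decomposition followed by HPLC with direct injection of the biological medium, no sample pretreatment; half-lives determined; hydrolysis metabolite identified by co-injection with authentic sample.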

[2] = Stability of compound in culture media assessed as compound hydrolysis by measuring half life at 50 uM by HPLC analysis; format: physicochemical; method in brief: as §1
[3] = Stability of compound in MCF7 cell extract assessed as compound hydrolysis by measuring half life at 50 uM by HPLC analysis; format: physicochemical; settings: human; method in brief: as §1
[4] = Drug metabolism assessed as compound hydrolysis by measuring 2-(6-hydroxy-3-oxo-3H-xanthen-9-yl)-5-((1-((2R,4S,5R)-4-hydroxy-5-(hydroxymethyl)tetrahydrofuran-2-yl)-2-oxo-1,2-dihydropyrimidin-4-yl)carbamoyl)benzoic acid formation; format: ADME; method in brief: as §1
[5] = Drug localization in mitochondria of human MCF7 cells at 50 uM incubated for 24 hrs by MitoTracker red CMXRos staining based confocal fluorescence microscopy; format: ADME; settings: mcf7, 24 h
Method in brief: (§2)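 MCF-7 cells incubated 24 h at 37 °C with 50 μM fluorescein-labelled compound; mitochondria stained with 200 nM MitoTracker red CMXRos and nuclei with Hoechst 33342 (10 μg/mL final); cells washed twice with medium, then imaged by confocal microscopy (488 nm fluorescein, 561 nm MitoTracker, 760 nm Hoechst, 63×/1.4 oil objective); untreated cells as control.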

[6] = Drug localization in mitochondria of human MCF7 cells assessed as appearance of green and red overlapped superimposed images at 100 uM incubated for 24 hrs by MitoTracker red CMXRos staining based super-resolution confocal fluorescence microscopy; format: ADME; settings: mcf7, 24 h
Method in brief: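 Living MCF-7 cells treated 24 h with 100 μM fluorescein-labelled compound, stained with 100 nM MitoTracker red CMXRos and Hoechst 33342 (10 μg/mL final), washed twice with medium; Airyscan super-resolution confocal imaging (488/561/405 nm, 63×); co-localization judged from overlapping green and red areas in superimposed images; untreated cells as control.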

[7] = Cytotoxicity against human MCF7 cells assessed as cell viability upto 50 uM measured after 72 hrs by MTT assay relative to control; format: toxicity, cell-based; settings: read-out: Activity
Method in brief: (§3)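 MCF-7 breast cancer cells exposed to test compounds at a range of concentrations (up to 100 μM) for 72 h; cell viability measured and expressed as percentage viability or cell death relative to untreated control.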

[8] = Cytotoxicity against human MCF7 cells assessed as cell viability at 100 uM measured after 72 hrs by MTT assay relative to control; format: toxicity, cell-based; settings: read-out: Activity; method in brief: as §3
[9] = Drug concentration in living human MCF7 cells at 5 uM incubated for 24 hrs by flow cytometry analysis; format: ADME, cell-based; settings: mcf7, 24 h
Method in brief: (§4)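 Living MCF-7 cells incubated 24 h with test compounds at different concentrations; fluorescein-labelled compound uptake quantified by flow cytometry as percentage internalization; mean ± SEM of three independent experiments.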

[10] = Drug concentration in living human MCF7 cells at 10 uM incubated for 24 hrs by flow cytometry analysis; format: ADME, cell-based; settings: mcf7, 24 h; method in brief: as §4
[11] = Drug concentration in living human MCF7 cells at 25 uM incubated for 24 hrs by flow cytometry analysis; format: ADME, cell-based; settings: mcf7, 24 h; method in brief: as §4
[12] = Drug concentration in living human MCF7 cells at 50 uM incubated for 24 hrs by flow cytometry analysis; format: ADME, cell-based; settings: mcf7, 24 h; method in brief: as §4
[13] = Drug accumulation in living human MCF7 cells at 25 uM incubated for 24 hrs by flow cytometry analysis; format: ADME, cell-based; settings: mcf7, 24 h; method in brief: as §4
[14] = Drug localization in cytoplasm of human MCF7 cells at 50 uM incubated for 24 hrs by confocal fluorescence microscopy; format: ADME, subcellular; settings: mcf7, 24 h; method in brief: as §2
[15] = Drug internalization in living human MCF7 cells at 5 uM incubated for 24 hrs by flow cytometry analysis; format: ADME, cell-based; settings: mcf7, 24 h; method in brief: as §4
[16] = Drug internalization in living human MCF7 cells at 10 uM incubated for 24 hrs by flow cytometry analysis; format: ADME, cell-based; settings: mcf7, 24 h; method in brief: as §4
[17] = system: MCF7; assay: Cytotoxicity against human MCF7 cells assessed as cell death at 10 uM measured after 72 hrs by MTT assay relative to control; format: toxicity, cell-based; settings: mcf7, 72 h; method in brief: as §3
[18] = system: MCF7; assay: Cytotoxicity against human MCF7 cells assessed as cell death at 50 uM measured after 72 hrs by MTT assay relative to control; format: toxicity, cell-based; settings: mcf7, 72 h; method in brief: as §3
[19] = Drug internalization in living human MCF7 cells at 50 uM incubated for 24 hrs by flow cytometry analysis; format: ADME, cell-based; settings: mcf7, 24 h; method in brief: as §4
[20] = Stability of compound in culture media assessed as compound hydrolysis at 50 uM by HPLC analysis; format: physicochemical; method in brief: as §1

Question: Which results are given for `O=C(CCCCCCCCC[P+](c1ccccc1)(c1ccccc1)c1ccccc1)OC[C@H]1O[C@@H](n2ccc(NC(=O)c3ccc(-c4c5ccc(=O)cc-5oc5cc(O)ccc45)c(C(=O)O)c3)nc2=O)C[C@@H]1O.O=C([O-])C(F)(F)F`?
Answer: half-life at 50 µM [1]: < 0.25 h; half-life at 50 µM [2]: > 17.8 h; half-life at 50 µM [3]: > 8.4 h; Drug metabolism [4]: Metabolite_Detected; Drug uptake [5]: Active; Drug uptake [6]: Active; viability at 72 h, up to 50 µM [7]: 84%; viability at 72 h, 100 µM [8]: 60%; Drug uptake [9]: 3%; Drug uptake [10]: 24%; Drug uptake [11]: 96%; Drug uptake [12]: 100%; Drug uptake [13]: 96%

Question: With `Nc1ccn([C@H]2C[C@H](O)[C@@H](COC(=O)CCCCCCCCC[P+](c3ccccc3)(c3ccccc3)c3ccccc3)O2)c(=O)n1.O=C(O)C(F)(F)F.O=C([O-])C(F)(F)F` as the compound, how does the half-life at 50 µM [1] read?
Answer: < 0.25 h

Question: And the half-life at 50 µM [2]?
Answer: > 17.8 h

Question: What about the half-life at 50 µM [3] of the same compound?
Answer: > 8.4 h

Question: With `O=C(Nc1ccn([C@H]2C[C@H](O)[C@@H](CO)O2)c(=O)n1)c1ccc(-c2c3ccc(=O)cc-3oc3cc(O)ccc23)c(C(=O)O)c1` as the compound, how does the Drug uptake [14] read?
Answer: Active

Question: What about the Drug uptake [5] of the same compound?
Answer: Not Active

Question: And the Drug uptake [9]?
Answer: 2%

Question: And the Drug uptake [10]?
Answer: 12%

Question: What about the Drug uptake [11] of the same compound?
Answer: 62%

Question: And the Drug uptake [12]?
Answer: 87%

Question: What about the Drug uptake [13] of the same compound?
Answer: 62%

Question: What does the source list for `O=C(CC[P+](c1ccccc1)(c1ccccc1)c1ccccc1)OC[C@H]1O[C@@H](n2ccc(NC(=O)c3ccc(-c4c5ccc(=O)cc-5oc5cc(O)ccc45)c(C(=O)O)c3)nc2=O)C[C@@H]1O.O=C([O-])C(F)(F)F`?
Answer: Drug uptake [14]: Active; Drug uptake [5]: Active; Drug uptake [9]: 27%; Drug uptake [10]: 61%; Drug uptake [11]: 96%; Drug uptake [12]: 99%; Drug uptake [13]: > 95%; Drug uptake [15]: 27%; Drug uptake [16]: 61%

Question: For `O=C(CCCCC[P+](c1ccccc1)(c1ccccc1)c1ccccc1)OC[C@H]1O[C@@H](n2ccc(NC(=O)c3ccc(-c4c5ccc(=O)cc-5oc5cc(O)ccc45)c(C(=O)O)c3)nc2=O)C[C@@H]1O.O=C([O-])C(F)(F)F`, which Activity [17] is on record?
Answer: 61%

Question: And the Activity [18]?
Answer: 44%

Question: What about the Drug uptake [9] of the same compound?
Answer: 0.4%

Question: What about the Drug uptake [10] of the same compound?
Answer: 0.8%

Question: What about the Drug uptake [11] of the same compound?
Answer: 3%

Question: What about the Drug uptake [12] of the same compound?
Answer: 17%

Question: And the Drug uptake [19]?
Answer: 17%

Question: For `Nc1ccn([C@H]2C[C@H](O)[C@@H](COC(=O)CC[P+](c3ccccc3)(c3ccccc3)c3ccccc3)O2)c(=O)n1.O=C(O)C(F)(F)F.O=C([O-])C(F)(F)F`, which half-life at 50 µM [1] is on record?
Answer: < 0.25 h

Question: What about the Stability [20] of the same compound?
Answer: Unstable

Question: What about the half-life at 50 µM [3] of the same compound?
Answer: > 8.4 h

Question: Which results are given for `Nc1ccn([C@H]2C[C@H](O)[C@@H](COC(=O)CCCCC[P+](c3ccccc3)(c3ccccc3)c3ccccc3)O2)c(=O)n1.O=C(O)C(F)(F)F.O=C([O-])C(F)(F)F`?
Answer: half-life at 50 µM [1]: < 0.25 h; half-life at 50 µM [2]: > 17.8 h; half-life at 50 µM [3]: > 8.4 h
